“And” between values parts separate entries of the source, which are not always exact repeats. Equal entries are not always repeated.
Experiments:
AMSH = molecular target: T1, AMSH (Homo sapiens, UniProt O95630); assay: In vitro AMSH activity assay; format: biochemical
T1 sequence (O95630 1-424): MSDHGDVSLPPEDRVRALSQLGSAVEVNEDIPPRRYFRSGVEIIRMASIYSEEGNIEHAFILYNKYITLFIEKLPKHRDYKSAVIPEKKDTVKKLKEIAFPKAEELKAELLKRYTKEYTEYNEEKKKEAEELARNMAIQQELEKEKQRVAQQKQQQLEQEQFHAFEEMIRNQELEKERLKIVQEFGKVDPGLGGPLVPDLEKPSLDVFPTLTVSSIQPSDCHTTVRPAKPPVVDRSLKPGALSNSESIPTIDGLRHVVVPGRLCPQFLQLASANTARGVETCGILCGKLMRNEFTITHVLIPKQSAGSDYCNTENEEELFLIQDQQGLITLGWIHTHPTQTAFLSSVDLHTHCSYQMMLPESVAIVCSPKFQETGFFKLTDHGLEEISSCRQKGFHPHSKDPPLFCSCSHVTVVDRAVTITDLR

BRCC36 = BRCC36 (Homo sapiens, UniProt P46736); assay: In vitro BRCC36 activity assay; format: biochemical
Sequence of BRCC36 (P46736 whole entry): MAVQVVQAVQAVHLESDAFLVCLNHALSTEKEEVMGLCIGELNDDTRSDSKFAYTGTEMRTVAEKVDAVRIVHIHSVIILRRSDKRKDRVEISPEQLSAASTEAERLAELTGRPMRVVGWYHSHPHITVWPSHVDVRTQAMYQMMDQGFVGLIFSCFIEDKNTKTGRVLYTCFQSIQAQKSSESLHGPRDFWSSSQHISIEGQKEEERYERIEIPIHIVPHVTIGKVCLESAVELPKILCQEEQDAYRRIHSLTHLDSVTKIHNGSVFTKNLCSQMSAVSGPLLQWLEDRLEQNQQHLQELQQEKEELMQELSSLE
Sequence of BRCC36 (Q9NWV8 whole entry, further chain): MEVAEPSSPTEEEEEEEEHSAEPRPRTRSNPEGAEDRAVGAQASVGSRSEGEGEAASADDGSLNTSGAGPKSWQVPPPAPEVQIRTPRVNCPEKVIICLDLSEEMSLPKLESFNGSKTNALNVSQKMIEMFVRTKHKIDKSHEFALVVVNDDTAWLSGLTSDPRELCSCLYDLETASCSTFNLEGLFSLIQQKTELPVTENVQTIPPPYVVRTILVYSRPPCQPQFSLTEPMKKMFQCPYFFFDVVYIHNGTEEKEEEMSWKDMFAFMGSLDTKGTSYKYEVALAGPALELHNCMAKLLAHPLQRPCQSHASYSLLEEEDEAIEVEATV
Sequence of BRCC36 (Q9NXR7 whole entry, further chain): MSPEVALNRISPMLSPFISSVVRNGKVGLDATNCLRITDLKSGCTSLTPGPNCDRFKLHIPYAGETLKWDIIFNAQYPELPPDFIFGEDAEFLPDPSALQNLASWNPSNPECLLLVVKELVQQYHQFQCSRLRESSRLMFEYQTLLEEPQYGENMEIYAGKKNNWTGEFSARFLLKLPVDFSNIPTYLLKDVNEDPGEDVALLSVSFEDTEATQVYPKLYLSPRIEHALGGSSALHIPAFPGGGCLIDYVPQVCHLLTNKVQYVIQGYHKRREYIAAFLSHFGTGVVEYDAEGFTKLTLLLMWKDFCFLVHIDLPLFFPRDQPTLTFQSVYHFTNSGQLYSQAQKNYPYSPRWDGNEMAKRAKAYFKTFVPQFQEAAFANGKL

thermolysin = thermolysin (Bacillus thermoproteolyticus, UniProt P00800); assay: Thermolysin inhibition assay; format: biochemical, bacterial
Sequence of thermolysin (P00800 233-548): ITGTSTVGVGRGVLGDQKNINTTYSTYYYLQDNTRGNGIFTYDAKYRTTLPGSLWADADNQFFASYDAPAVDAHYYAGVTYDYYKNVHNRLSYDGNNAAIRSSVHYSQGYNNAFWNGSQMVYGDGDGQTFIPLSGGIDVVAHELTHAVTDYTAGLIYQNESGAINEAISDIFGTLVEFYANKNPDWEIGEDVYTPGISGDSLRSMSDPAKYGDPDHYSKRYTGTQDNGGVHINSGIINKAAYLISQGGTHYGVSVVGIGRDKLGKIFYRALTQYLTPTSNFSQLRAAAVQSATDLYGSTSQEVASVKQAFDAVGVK

USP5 = molecular target: T2, USP5 (Homo sapiens, UniProt P45974); assay: In vitro DUB activity assay, USP5; format: biochemical; settings: 50 μM THL
T2 sequence (P45974 1-858): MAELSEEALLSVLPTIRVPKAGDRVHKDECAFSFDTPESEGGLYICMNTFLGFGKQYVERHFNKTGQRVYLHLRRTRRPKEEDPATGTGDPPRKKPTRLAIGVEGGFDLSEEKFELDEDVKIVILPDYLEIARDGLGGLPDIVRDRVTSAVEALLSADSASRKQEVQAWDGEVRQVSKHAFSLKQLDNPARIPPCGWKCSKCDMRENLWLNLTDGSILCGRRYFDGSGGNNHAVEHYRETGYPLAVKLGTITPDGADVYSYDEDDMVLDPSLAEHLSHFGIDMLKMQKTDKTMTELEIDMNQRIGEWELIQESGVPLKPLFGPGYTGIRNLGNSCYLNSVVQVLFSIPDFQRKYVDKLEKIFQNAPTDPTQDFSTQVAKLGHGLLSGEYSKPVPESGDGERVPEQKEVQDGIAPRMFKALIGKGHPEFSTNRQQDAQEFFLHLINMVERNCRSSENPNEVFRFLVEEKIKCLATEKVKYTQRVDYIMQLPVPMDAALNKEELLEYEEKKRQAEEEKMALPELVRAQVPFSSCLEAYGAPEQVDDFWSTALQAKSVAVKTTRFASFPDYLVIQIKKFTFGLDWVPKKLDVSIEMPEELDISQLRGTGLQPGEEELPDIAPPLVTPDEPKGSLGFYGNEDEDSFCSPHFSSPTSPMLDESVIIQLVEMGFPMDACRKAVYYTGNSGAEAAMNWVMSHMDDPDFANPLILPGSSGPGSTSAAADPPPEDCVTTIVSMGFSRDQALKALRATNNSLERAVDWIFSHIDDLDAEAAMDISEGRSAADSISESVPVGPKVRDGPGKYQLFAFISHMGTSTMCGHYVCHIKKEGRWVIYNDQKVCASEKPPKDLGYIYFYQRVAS
Procedure, shortened: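 Human USP25 or USP5 expressed in E. coli and purified. Enzyme (4 nM) preincubated 30 min at 30°C in Hepes pH 7.3 buffer (KOAc, Mg(OAc)2, EGTA, 1 mM DTT, Tween 20, ovalbumin, protease inhibitors) with DMSO, 50 μM test compound or 50 μM PR619. Reaction started with 1 μM K48-linked tetra-ubiquitin, stopped after 10 or 30 min with SDS sample buffer plus DTT, and analysed by anti-Ub Western blot.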

20S proteasome = 20S proteasome (Homo sapiens, UniProt P28072+P28074+Q99436); assay: 20S proteasome assay; format: biochemical
Procedure, shortened: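 Purified 20S proteasome (1.4 nM) preincubated at 37°C in 25 mM Hepes pH 7.6, 0.5 mM EDTA, 0.03% SDS. Fluorogenic substrates Suc-LLVY-AMC, Suc-LY-AMC, Bz-VGR-AMC or Z-LLE-AMC added to 10 μM final. Hydrolytic activity read as rate of AMC release by fluorescence at 20 min intervals.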

RNA polymerase II = RNA polymerase II (Saccharomyces cerevisiae, UniProt P04050+P08518); assay: In vitro run-off transcription using tailed templates, Pol II; format: biochemical, S.cerevisiae; settings: affinity purified polymerase
N.crassa [1] = assay: Accumulation of ubiquitylated proteins; format: cell-based, Neurospora crassa
HeLa cells [2] = assay: Accumulation of ubiquitylated proteins; format: cell-based
HeLa cells [3] = assay: HeLa cell adhesion measurement; format: cell-based
Procedure, shortened: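 HeLa cells (DMEM, 10% FCS, penicillin/streptomycin) densely seeded at 200.000 per well. After 24 h, test compound or MG132 (DMSO) added at the indicated final concentrations from a dilution series to keep added volume constant. After 2 h, supernatant removed and detached cells counted in a Neubauer chamber. Alternatively, adhesion judged by microscopic morphology at 20×.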

N.crassa [4] = assay: Protein degradation; format: cell-based, Neurospora crassa
Procedure, shortened: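 N. crassa grown in liquid medium (2% glucose, 2% arginine, 1× Vogel's) and treated with 10 μg/ml cycloheximide, 50 μM test compound (DMSO), or both. Whole-cell lysates taken at time points; 400 μg protein per lane blotted with VVD, FRQ and β-tubulin antibodies, with ECL detection on film. Three independent cultures.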

HeLa cells [5] = assay: Turnover of c-MYC in HeLa cells; format: cell-based; settings: 10 μM THL
N.crassa [6] = assay: Transcript levels by qRT-PCR in N.crassa; format: cell-based, Neurospora crassa; settings: 50 μM
Procedure, shortened: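 N. crassa liquid cultures incubated 4 h with indicated test compound concentrations (frq), or with 50 μM over a time course (vvd). RNA quantified by TaqMan qRT-PCR and normalised to 28S rRNA. Three independent experiments, each measured in triplicate.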

S.cerevisiae = assay: Transcript levels by qRT-PCR in S.cerevisiae; format: cell-based, Saccharomyces cerevisiae; settings: 50 μM THL
N.crassa [7] = assay: RNA sequencing; format: cell-based, Neurospora crassa
Procedure, shortened: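 N. crassa treated with 50 μM test compound for 0, 40 and 120 min, then RNA sequenced. Read counts normalised to reads mapping to supercontig 8 (ribosomal loci). Genes in the lower quartile of mean reads discarded as not expressed.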

SMILES: CC(=O)Nc1c2sscc-2n(C)c1=O [THL, thiolutin]
- AMSH IC50 relative to that measured for Rpn11 (AMSH; AMSH IC50 higher than Rpn11 IC50): ~8 fold
- IC50 (AMSH; IC50, inhibition of AMSH, absence of Zn(cyclen)^2+): 4 µM and 3.96 µM
- inhibition of AMSH in presence of Zn(cyclen)^2+ (AMSH; presence of Zn(cyclen)^2+): inhibition was reversible by Zn(cyclen)^2+
- de-ubiquitylation of substrate by BRISC (in words) (BRCC36): inhibited de-ubiquitylation of substrate by BRISC
- IC50 (thermolysin): ~2.5 µM
- de-ubiquitylation of substrates by UPS5 (USP5): did not inhibit
- trypsin-, chymotrypsin-, and caspase-like activities of the proteolytic core (20S proteasome): did not inhibit
- inhibition of yeast RNA polymerase II, run-off transcription (RNA polymerase II): None of the three yeast polymerases were inhibited
- accumulation of ubiquitylated proteins in N.crassa (N.crassa [1]): ubiquitylated proteins accumulated
- accumulation of ubiquitylated proteins in HeLa cells (HeLa cells [2]): ubiquitylated proteins accumulated
- adhesion / detachment of HeLa cells (HeLa cells [3]): efficiently inhibited adhesion
- degradation of FRQ (N.crassa [4]): blocked but resumed after a wash-out
- degradation of VVD (N.crassa [4]; 50 μM THL alone or with CHX): completely blocked degradation
- degradation of c-MYC (HeLa cells [5]): blocked degradation of c-MYC
- levels of the N.crassa transcripts vvd and frq (N.crassa [6]): dropped rapidly
- levels of the S.cerevisiae transcripts dbp2 and not3 (S.cerevisiae): decreased in the presence of THL
- global gene expression (RNAseq) (N.crassa [7]; 50 μM THL for 40 or 120 min): vast majority of genes were efficiently downregulated
- number of up-regulated genes (RNAseq) (N.crassa [7]; 50 μM THL, 0, 40, 120 min): 267 genes
- overall concentration of intracellular Zn^2+ (HEK293T cells): did not reduce

From PMC5792653 (Nature chemical biology, 2017)
